Reference: ChEMBL document CHEMBL4680093 (J Med Chem, 2016)

Legend:
[1] = molecular target: T1, Mineralocorticoid receptor (Homo sapiens, UniProt P08235); assay: Agonist activity at mineralocorticoid receptor (unknown origin)
T1 sequence (P08235 whole entry): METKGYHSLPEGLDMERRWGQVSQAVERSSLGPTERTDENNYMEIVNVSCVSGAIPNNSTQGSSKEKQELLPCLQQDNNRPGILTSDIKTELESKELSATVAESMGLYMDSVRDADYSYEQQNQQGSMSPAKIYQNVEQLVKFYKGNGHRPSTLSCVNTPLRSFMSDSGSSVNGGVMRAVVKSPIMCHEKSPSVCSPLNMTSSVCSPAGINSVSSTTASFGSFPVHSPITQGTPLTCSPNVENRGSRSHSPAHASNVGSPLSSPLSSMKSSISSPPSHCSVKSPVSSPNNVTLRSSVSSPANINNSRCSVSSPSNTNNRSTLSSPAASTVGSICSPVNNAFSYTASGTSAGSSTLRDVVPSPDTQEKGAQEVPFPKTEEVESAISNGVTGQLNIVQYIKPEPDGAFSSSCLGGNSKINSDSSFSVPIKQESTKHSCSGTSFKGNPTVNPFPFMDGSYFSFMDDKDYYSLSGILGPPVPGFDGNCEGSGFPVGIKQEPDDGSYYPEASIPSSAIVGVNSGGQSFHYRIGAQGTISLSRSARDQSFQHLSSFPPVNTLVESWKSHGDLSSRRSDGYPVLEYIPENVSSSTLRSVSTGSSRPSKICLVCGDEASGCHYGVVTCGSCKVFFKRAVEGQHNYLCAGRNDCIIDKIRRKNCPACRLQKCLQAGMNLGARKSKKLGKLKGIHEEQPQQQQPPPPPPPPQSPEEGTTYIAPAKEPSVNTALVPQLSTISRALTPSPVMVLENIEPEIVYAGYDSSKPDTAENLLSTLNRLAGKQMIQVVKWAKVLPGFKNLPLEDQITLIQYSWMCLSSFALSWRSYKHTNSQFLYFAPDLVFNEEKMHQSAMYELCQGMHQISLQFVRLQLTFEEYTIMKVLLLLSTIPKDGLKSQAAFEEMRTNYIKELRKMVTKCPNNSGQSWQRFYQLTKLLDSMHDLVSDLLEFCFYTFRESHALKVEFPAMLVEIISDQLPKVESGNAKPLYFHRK

[2] = Unbound drug level in mouse plasma at 10 mg/kg, po measured after 2 hrs post dose; assay type: ADME, organism-based; conditions: in vivo
[3] = Cmax in rat at 5 mg/kg, po; assay type: ADME, organism-based; design: route oral, dose 5 mg/kg; conditions: in vivo
Mus musculus = assay: Improvement in lipid profile in C57BL/6-Lep^ob (ob/ob) mouse assessed as total cholesterol level at 20 mg/kg, po dosed once daily for 25 days (reference value: 286.6 +/- 6.3 mg/dl); assay type: functional; conditions: time 25 day
[4] = Drug level in mouse adipose tissue at 10 mg/kg, po measured after 2 hrs post dose; assay type: ADME, organism-based; conditions: in vivo
Procedure, shortened: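 C57BL/6 mice given a single oral 10 mg/kg dose in 0.5% methylcellulose plus 1% Tween80. Sacrifice at 2 h post-dose, with collection of brain, liver, adipose and plasma. Compound concentration expressed as nmol/g, along with tissue/plasma ratio.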

[5] = molecular target: T2, 11-beta-hydroxysteroid dehydrogenase type 2 (Homo sapiens) (UniProt P80365); assay: Inhibition of human 11beta-HSD2 expressed in microsomes at 10 uM relative to control; conditions: Microsome
T2 sequence (whole entry): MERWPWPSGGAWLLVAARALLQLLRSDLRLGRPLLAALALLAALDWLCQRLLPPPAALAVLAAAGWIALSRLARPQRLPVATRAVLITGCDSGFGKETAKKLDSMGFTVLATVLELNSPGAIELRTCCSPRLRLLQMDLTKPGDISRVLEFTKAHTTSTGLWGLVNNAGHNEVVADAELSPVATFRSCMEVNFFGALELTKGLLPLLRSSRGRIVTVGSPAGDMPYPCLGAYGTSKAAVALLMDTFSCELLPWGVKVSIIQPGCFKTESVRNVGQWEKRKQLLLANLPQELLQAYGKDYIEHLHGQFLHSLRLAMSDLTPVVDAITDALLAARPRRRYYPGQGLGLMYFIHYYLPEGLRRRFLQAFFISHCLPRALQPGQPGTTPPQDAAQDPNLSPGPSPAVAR

[6] = Tmax in mouse at 5 mg/kg, po; assay type: ADME, organism-based; conditions: in vivo
Procedure, shortened: (§1)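 Single-dose PK study. The iv dose was given in 10% hydroxypropyl-β-cyclodextrin and the oral dose in 0.5% methylcellulose/1% Tween80. Mouse and rat received 1 mg/kg iv and 5 mg/kg po. Dog received 0.5 mg/kg iv and 4 mg/kg po. CL, Vss, t1/2, AUC, Cmax, tmax and F were derived.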

[7] = AUC in rat at 5 mg/kg, po; assay type: ADME, organism-based; design: dose 5 mg/kg; conditions: in vivo
[8] = In-vivo inhibition of 11beta-HSD1 activity in C57BL/6 mouse liver assessed as reduction in cortisone to-cortisol conversion at 3 mg/kg, po measured after 2 hrs by ELISA; assay type: functional; conditions: C57BL/6, Liver
Procedure, shortened: (§2)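 Male C57BL/6 mice dosed orally once at 3, 10 or 30 mg/kg in sterile water containing 0.5% methylcellulose and 1% Tween80, then sacrificed at 2 or 6 h. Liver and epididymal fat pads incubated ex vivo in culture medium containing cortisone. Cortisol formed was measured by ELISA and reported as % inhibition versus vehicle.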

[9] = molecular target: 11-beta-hydroxysteroid dehydrogenase 1 (Mus musculus, UniProt P50172); assay: Inhibition of mouse 11beta-HSD1 expressed in microsomes; design: species or system Microsome
11-beta-hydroxysteroid dehydrogenase 1, sequence (P50172 whole entry): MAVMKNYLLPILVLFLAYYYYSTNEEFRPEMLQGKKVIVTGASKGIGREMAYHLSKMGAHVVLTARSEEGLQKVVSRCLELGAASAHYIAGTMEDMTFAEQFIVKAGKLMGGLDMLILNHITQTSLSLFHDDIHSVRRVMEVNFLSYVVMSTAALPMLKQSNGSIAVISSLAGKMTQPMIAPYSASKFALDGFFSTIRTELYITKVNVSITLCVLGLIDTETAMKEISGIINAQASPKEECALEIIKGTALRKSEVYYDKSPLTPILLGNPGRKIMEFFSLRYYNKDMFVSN
Procedure, shortened: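 HEK293 cell lysates (microsomal fractions) overexpressing human or mouse 11β-HSD1 were incubated with cortisone, a range of inhibitor concentrations and an NADPH regenerating system in sodium phosphate buffer at 37°C for 1 h. Cortisol in the supernatant was quantified by ELISA. Percent inhibition was fitted to a sigmoidal dose-response curve to give IC50.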

[10] = AUC in mouse at 1 mg/kg, iv; assay type: ADME, organism-based; design: dose 1 mg/kg; conditions: in vivo
[11] = Half life in rat at 1 mg/kg, iv; assay type: ADME, organism-based; conditions: in vivo
[12] = In-vivo inhibition of 11beta-HSD1 activity in C57BL/6 mouse epididymal fat assessed as reduction in cortisone to-cortisol conversion at 3 mg/kg, po measured after 2 hrs by ELISA; assay type: functional; conditions: C57BL/6, Epididymal fat pad; procedure, shortened: as §2
[13] = AUC in dog at 0.5 mg/kg, iv; assay type: ADME, organism-based, Canis lupus familiaris; design: dose 0.5 mg/kg; conditions: in vivo
[14] = AUC in mouse at 5 mg/kg, po; assay type: ADME, organism-based; design: dose 5 mg/kg; conditions: in vivo
[15] = molecular target: T3, 11-beta-hydroxysteroid dehydrogenase type 2 (Homo sapiens, UniProt P80365); assay: Inhibition of human 11beta-HSD2 expressed in microsomes; design: species or system Microsome
T3 sequence (P80365 whole entry): T2 sequence (whole entry)

[16] = Reduction in HbA1c level in C57BL/6-Lep^ob (ob/ob) mouse at 20 mg/kg, po dosed once daily for 25 days and co-treated with 300 mg/kg. po QD for 25 days metformin relative to control; design: scale not given: the % may be the effect or the level left; conditions: time 25 day
[17] = Clearance in rat at 1 mg/kg, iv; assay type: ADME, organism-based; conditions: in vivo
[18] = Oral bioavailability in dog at 4 mg/kg; assay type: ADME, organism-based, Canis lupus familiaris; conditions: in vivo; procedure, shortened: as §1
[19] = Genotoxicity in Salmonella typhimurium by reverse mutation assay; assay type: toxicity; conditions: salmonella enterica subsp. enterica serovar typhimurium
Homo sapiens = organism: Homo sapiens; assay: Selectivity index, ratio of IC50 for human 11beta-HSD2 to IC50 for human 11beta-HSD1

In the case of `C[C@@H]1CN(c2ccc(S(C)(=O)=O)cc2F)CCN1c1nccc(C(=O)NC2C3CC4CC2CC(O)(C4)C3)n1` (stereo partly specified), the EC50 [1] is reported as greater than 5000 nM, the “Cp(f)” value [2] is reported as 100 nM and the Cmax [3] is reported as 1020 ng/mL. It also gave an Activity (Mus musculus) of 230.6 mg/dL, a Drug uptake [4] of 6.64 nmol/g and an inhibition [5] of 17%. The Tmax [6] was 1 h, the AUC [7] was 3390 ng·h/mL and the inhibition in vivo at 3 mg/kg [8] was 74%. The IC50 [9] was 1.6 nM, the AUC [10] was 2350 ng·h/mL and the half-life [11] was 1.8 h. The inhibition in vivo at 3 mg/kg [12] was 86%, the AUC [13] was 1470 ng·h/mL and the AUC [14] was 11300 ng·h/mL. It also gave an IC50 [15] greater than 10000 nM, an Activity [16] of 1.67% and a clearance [17] of 15.5 mL/min/kg. For the same molecule, the bioavailability [18] was 98%, the Activity [19] was “Non-Toxic” and the Ratio IC50 (Homo sapiens) was greater than 3000.
